Compound activity deposited in PubChem BioAssay by The Scripps Research Institute Molecular Screening Center.
Tn7 DDE FP: disrupts Tn7 cyclic peptide binding to fibrin D-Dimer-E complex | 370,000 compounds, 0.13% hits | inhibition, % at 8.3 µM | FP displacement of FITC-Tn7 peptide from fibrin DD(E); 0% = median of compound wells per plate;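 active = inhibition above the mean of compounds falling within the control limits plus 3 SD of them, cut at about 14% in these data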;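 note: 0% = plate median of compound wells and 100% = 10 µM Aha-Tn7 peptide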
Target sequence (P02675 whole entry, looked up): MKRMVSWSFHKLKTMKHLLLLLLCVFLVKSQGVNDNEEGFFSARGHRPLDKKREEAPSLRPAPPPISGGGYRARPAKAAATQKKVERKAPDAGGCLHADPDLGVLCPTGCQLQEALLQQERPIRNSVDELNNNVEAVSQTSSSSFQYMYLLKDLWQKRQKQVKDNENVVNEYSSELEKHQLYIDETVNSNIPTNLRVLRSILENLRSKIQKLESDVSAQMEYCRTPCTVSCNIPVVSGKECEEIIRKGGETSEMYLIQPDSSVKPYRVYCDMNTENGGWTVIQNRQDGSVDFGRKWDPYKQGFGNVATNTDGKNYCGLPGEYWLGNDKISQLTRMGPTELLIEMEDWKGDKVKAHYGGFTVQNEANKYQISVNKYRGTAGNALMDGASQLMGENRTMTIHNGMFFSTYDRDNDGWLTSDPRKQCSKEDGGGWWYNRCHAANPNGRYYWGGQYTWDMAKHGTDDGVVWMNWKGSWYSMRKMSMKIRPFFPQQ
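Test system: human clot-derived fibrin DD(E) complex / Quantity: 2 µM final DD(E) protein / Incubation: 10 min plus 3 h, room temperature / Measured by: fluorescence polarization / Benchmarks: high control of 10 µM Aha-Tn7 peptide / Replicates: singlicate testing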
MBD2 inh: blocks human MBD2 binding to methylated DNA | TR-FRET, MBD2 binding to methylated oligonucleotide | inhibition, % at 4.4 µM | 370,000 compounds, 0.31% hits | AID 686964; in the data active = inhibition above about 13%
UHRF1 MBD2 ctr: blocks human UHRF1 binding to methylated DNA. UHRF1 binding to methylated oligo, TR-FRET. 370,000 compounds, 0.75% hits. Q96T88. inhibition, % at 4.4 µM. AID 687016; in the data active = inhibition above about 21%;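 note: UHRF1 SRA domain binding a hemimethylated CpG hairpin DNA probe; 0% = median of test compound wells and 100% = reference inhibitor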
Tn6 DDE FP: DD(E)-Tn6 binding inhibition, primary FP screen. inhibition, % at 8.3 µM. 370,000 compounds, 0.21% hits. Fibrin DD(E) TRITC-Tn6 fluorescence polarization displacement;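 active = inhibition above a per-campaign cutoff: mean of compounds within control limits plus 3 SD, cut at about 15% in these data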;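 note: 0% = median of all compound wells on the plate and 100% = blocking peptide control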
LEDGF integ inh: blocks HIV-1 LEDGF/p75-dependent DNA integration. inhibition, % at 3.7 µM. 370,000 compounds, 0.64% hits. TR-FRET IN-LEDGF/p75 DNA integration, Eu/Cy5;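 active = inhibition above the screen-wide mean plus 3 SD, cut at about 13% in these data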;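 note: signal is the Cy5 over europium emission ratio at 671 and 618 nm; 0% = plate median of compound wells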
TDP2 absorb: blocks human TDP2 phosphodiesterase activity; O95551; recombinant TDP2, T5PNP hydrolysis, p-nitrophenol absorbance 415 nm; inhibition, % at 12.8 µM; 370,000 compounds, 0.34% hits; AID 720702;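 active = inhibition above the mean of all tested compounds plus 3 SD, set per campaign, cut at about 25% in these data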;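 note: 0% = DMSO with enzyme and 100% = buffer with substrate but no TDP2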
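Assay system: recombinant human TDP2 / Reagent: T5PNP substrate at 5 mM, a TopII-DNA adduct mimic / Measured by: epi absorbance from released p-nitrophenol / Evaluation: % inhibition relative to enzyme-containing and enzyme-free wells / Control set: enzyme-free and DMSO wells / Replicates: each compound tested once, singlicate / Schedule: enzyme reaction with compound for 2 h at 37 °C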
IN multimer up: counter-screen for LEDGF/p75 integration inhibitors: HIV-1 integrase multimerization activators. shares compounds with LEDGF integ inh. TR-FRET HIV-1 integrase multimerization, biochemical. activation, % at 7.7 µM. 2,000 compounds, 17% hits; in the data active = activation above about 8.9%
TRFRET interf: counter-screen for LEDGF/p75 integration inhibitors: TR-FRET optical interference. shares compounds with LEDGF integ inh. AID 1053135. TR-FRET optical interference counterscreen, HIV-1 IN multimerization. 2,000 tested, under 10 active. inhibition, % at 7.7 µM;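 active = inhibition above the mean over all tested compounds plus 3 SD, which no compound reached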;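 note: 0% = integrase with antibodies and DMSO and 100% = antibodies without integrase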
IN-LEDGF confirm: LEDGF/p75-dependent HIV-1 integration inhibition, confirmation | shares compounds with LEDGF integ inh | TR-FRET LEDGF/p75-dependent HIV-1 integration, biochemical | inhibition, % at 3.7 µM | 2,000 compounds, 36% hits | AID 1053136; in the data active = inhibition above about 14%
Numbers without * were called inactive; x = no result shown. Only some compounds are listed: those with a hit (about 1.9% of all), similar ones and a draw of the others.

SMILES | Tn7 DDE FP | MBD2 inh | UHRF1 MBD2 ctr | Tn6 DDE FP | LEDGF integ inh | TDP2 absorb | IN multimer up | TRFRET interf | IN-LEDGF confirm
COc1cccc(NC(=S)/C(=C(\[O-])c2ccc(OC(F)F)cc2)[n+]2ccccc2)c1 | -9 | -3 | -7 | 3 | -1 | -1 | x | x | x
O=S1(=O)N[C@H](Cc2ccccc2)COc2cccc(N3CCCCC3)c21 | 4 | 7 | 22* | 5 | 39* | 3 | -1 | 6 | 0
Cc1ccc(CN2CCN(C(=O)CCN3C(=O)c4ccccc4C3=O)CC2)cc1 | 0 | 4 | 3 | -1 | 79* | 5 | -1 | 3 | 2
CCC(=O)c1ccc(OCC(O)Cn2cnc3ccccc32)cc1 (centres undefined) | 4 | 3 | 2 | 0 | 36* | 2 | 11* | -57 | -3
C=CCSC1=N/C(=C\c2cc(OCC)c(OC(C)=O)c([N+](=O)[O-])c2)C(=O)S1 | -9 | -2 | 19 | -9 | 32* | -18 | 1 | -3 | 3
COC(=O)C[C@@H]1CC[C@H]2[C@@H](COc3ccc(NC(=O)Nc4cccc(F)c4)cc3C(=O)N2C)O1 | -2 | 5 | -3 | 7 | -2 | 4 | x | x | x
O=C1[C@@H]2Cc3c([nH]c4ccccc34)CN2C(=O)CN1CCCCCO | -2 | -2 | 0 | -5 | 96* | 5 | 0 | -1 | -5
CN(C)c1ccc(/C=C/C(=O)c2ccccc2)cc1[N+](=O)[O-] | -11 | -4 | -5 | -4 | 1 | -10 | x | x | x
COCCNC(=O)C1(C)CCCN(CCC(=O)c2ccc(Br)cc2)C1 (centres undefined) | 4 | 0 | -3 | 5 | -3 | 5 | x | x | x
Cc1ccc(C(=O)NCCN2C(=O)C3C4C=CC(C4)C3C2=O)cc1 (centres undefined) | -7 | -1 | -2 | -3 | 7 | 1 | x | x | x
CCc1nnc(NC(=O)c2oc3cc(C)c(C)cc3c2C)s1 | 4 | -2 | 4 | -1 | 16* | -4 | 3 | -15 | -3
COC(=O)C1=C(C)N(Cc2ccccc2)C(=S)NC1c1ccc(Br)cc1 (centres undefined) | -5 | 7 | 0 | -7 | -2 | -11 | x | x | x
O=C(NCc1ccccc1)[C@H]1CCCN1C(=O)[C@H]1CCCN1C(=O)c1ccc(F)cc1 | 0 | 5 | 0 | 0 | -3 | 2 | x | x | x
CN(C)CCn1nnnc1SCC1=C(C(=O)O)N2C(=O)[C@@H](NC(=O)Cc3csc(N)n3)[C@H]2SC1 | -2 | 9 | 39* | 3 | 24* | 13 | 6 | -28 | 19*
Nc1ccn([C@@H]2O[C@H](C(=O)N[C@H](Cc3ccccc3)C(=O)N3CCN(C(=O)N4CCOCC4)CC3)[C@@H](O)[C@H]2O)c(=O)n1 | 4 | -2 | -1 | 0 | 6 | 5 | x | x | x
COc1ccc(-n2nc3cc(C)c(N)cc3n2)cc1Cl | 2 | 4 | 18 | 0 | 15* | -8 | 0 | 2 | -6
COC(=O)C1=C(C)N(C)C(=O)/C1=C\c1cccs1 | 3 | -4 | 0 | -5 | 2 | -4 | x | x | x
CCc1ccccc1-n1c(SCC(=O)NC)nnc1-c1cccnc1 | 7 | 2 | 3 | 7 | 22* | 0 | 0 | 2 | -8
CC(C)NC(=O)N(C)C[C@H]1Oc2c(NS(=O)(=O)c3ccccc3)cccc2C(=O)N([C@H](C)CO)C[C@@H]1C | -1 | -2 | -3 | -3 | 35* | 7 | 1 | -4 | 1
COc1ccc2c3c(ccc2c1)C(=O)/C(=C/O)CC3 | 5 | 4 | 4 | -4 | 17* | 4 | 5 | -17 | 27*
